pIC50: −log10 of the molar value. In brackets after ≈: the same amount, converted by molar mass.
Experiments:
[1] = test system: Enterococcus faecalis; experiment: Antibacterial activity against Enterococcus faecalis ATCC 29212 after 18 hrs by broth microdilution method; type: functional; details: ATCC 29212, 18 h
Summary of the method: (§1)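 CLSI broth microdilution with serial 2-fold dilutions from 0.06 to 64 μg/mL. Cation-adjusted Mueller–Hinton broth, inoculum 5 × 10^5 CFU/mL, incubated at 35 °C for 18 h. MIC taken as the lowest concentration with no visible growth.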

[2] = test system: Streptococcus pneumoniae; experiment: Antibacterial activity against Streptococcus pneumoniae D39 after 18 hrs by broth microdilution method; type: functional; details: D39, 18 h
Summary of the method: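 CLSI broth microdilution with 2-fold dilutions from 0.06 to 64 μg/mL. Cation-adjusted Mueller–Hinton broth with 2.5% lysed horse blood, inoculum 5 × 10^5 CFU/mL, grown at 35 °C for 18 h in 5% CO2. MIC is the lowest concentration showing no visible growth.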

[3] = molecular target: T1, Enoyl-[acyl-carrier-protein] reductase [NADH] FabI (Escherichia coli K-12, UniProt P0AEK4); experiment: Inhibition of Escherichia coli FabI using crotonoyl-CoA as substrate preincubated for 90 mins
T1 sequence (P0AEK4 whole entry): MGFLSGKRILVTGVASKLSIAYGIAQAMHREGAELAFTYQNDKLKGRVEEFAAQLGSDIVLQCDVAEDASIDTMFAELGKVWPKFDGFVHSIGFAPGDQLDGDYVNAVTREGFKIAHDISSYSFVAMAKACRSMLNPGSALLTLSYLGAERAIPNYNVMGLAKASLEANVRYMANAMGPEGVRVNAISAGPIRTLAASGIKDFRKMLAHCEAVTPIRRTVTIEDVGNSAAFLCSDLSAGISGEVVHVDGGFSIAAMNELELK
Summary of the method: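 Recombinant C-terminal 6-His-tagged E. coli FabI (40 nM) in 50 mM Hepes pH 7.5, 100 μM DTT, 0.006% Triton X-100. Enzyme preincubated with 20 μM NADH, 10 μM NAD+ and inhibitor in DMSO for 90 min at room temperature. Reaction started with 50 μM crotonoyl-CoA. 6–10 concentrations; IC50 by Langmuir fit.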

[4] = test system: Escherichia coli; experiment: Antibacterial activity against Escherichia coli C7 after 18 hrs by broth microdilution method; type: functional; details: C7, 18 h
[5] = test system: Staphylococcus aureus; experiment: Antibacterial activity against Staphylococcus aureus CIP54.146 after 18 hrs by broth microdilution method; type: functional; details: CIP54.146, 18 h; summary of the method: as §1

SMILES | MIC [1] | MIC [2] | pIC50 [3] | MIC [4] | MIC [5]
CCc1ccc(Oc2cccc(F)n2)c(O)c1 | > 32 µg/mL | > 64 µg/mL | 6.23 | 4 µg/mL (≈ 17.1 µM) | 0.25 µg/mL (≈ 1.07 µM)
Oc1cc(CC(F)(F)F)ccc1Oc1cccc(F)n1 | > 32 µg/mL | > 64 µg/mL | – | 4 µg/mL (≈ 13.9 µM) | 0.25 µg/mL (≈ 0.87 µM)
CCc1ccc(Oc2ccc(S(=O)(=O)NCCc3ccccn3)cc2F)c(O)c1 | > 32 µg/mL | > 32 µg/mL | 6.82 | 16 µg/mL (≈ 38.4 µM) | 0.25 µg/mL (≈ 0.6 µM)
Oc1cc(C(O)C(F)(F)F)ccc1Oc1cccc(F)n1 (configuration not stated) | > 32 µg/mL | > 32 µg/mL | 5.47 | 16 µg/mL (≈ 52.8 µM) | 1 µg/mL (≈ 3.3 µM)
CCc1ccc(Oc2ccc(S(C)(=O)=O)cc2F)c(O)c1 | > 32 µg/mL | > 32 µg/mL | 6.85 | 1 µg/mL (≈ 3.22 µM) | 0.25 µg/mL (≈ 0.806 µM)
CCc1ccc(Oc2ccc(S(N)(=O)=O)cc2F)c(O)c1 | > 32 µg/mL | > 32 µg/mL | 6.07 | 1 µg/mL (≈ 3.21 µM) | 0.25 µg/mL (≈ 0.803 µM)
Oc1cc(Br)ccc1Oc1cccc(F)n1 | > 32 µg/mL | 64 µg/mL (≈ 225 µM) | 6.92 | 1 µg/mL (≈ 3.52 µM) | 0.25 µg/mL (≈ 0.88 µM)
Oc1cc(Cn2ccnc2)ccc1Oc1cccc(F)n1 | > 32 µg/mL | > 32 µg/mL | 4.25 | > 32 µg/mL | 16 µg/mL (≈ 56.1 µM)
OCc1ccc(Oc2cccc(F)n2)c(O)c1 | > 32 µg/mL | > 32 µg/mL | 4.54 | > 32 µg/mL | 4 µg/mL (≈ 17 µM)
CCc1ccc(Oc2ccc(/C(C)=N/OC)cc2F)c(O)c1 | > 32 µg/mL | 16 µg/mL (≈ 52.7 µM) | 4.85 | > 32 µg/mL | 1 µg/mL (≈ 3.3 µM)
CCc1ccc(Oc2ccc(S(=O)(=O)CCC3OCCO3)cc2)c(O)c1 | > 32 µg/mL | > 32 µg/mL | 6.42 | 16 µg/mL (≈ 42.3 µM) | 0.25 µg/mL (≈ 0.661 µM)
CCCc1ccc(Oc2cccc(NC(C)=O)c2)c(O)c1 | > 32 µg/mL | > 32 µg/mL | 4.36 | > 32 µg/mL | 16 µg/mL (≈ 56.1 µM)
Oc1cc(Cn2cncn2)ccc1Oc1cccc(F)n1 | > 32 µg/mL | > 32 µg/mL | 5.28 | 16 µg/mL (≈ 55.9 µM) | 4 µg/mL (≈ 14 µM)
CCc1ccc(Oc2ccc(NCCCO)cc2F)c(O)c1 | > 32 µg/mL | > 32 µg/mL | 6.00 | 16 µg/mL (≈ 52.4 µM) | 0.25 µg/mL (≈ 0.819 µM)
CCc1ccc(Oc2ccc(N3CC(CNC(C)=O)OC3=O)cc2F)c(O)c1 (configuration not stated) | > 32 µg/mL | > 32 µg/mL | 5.21 | > 32 µg/mL | 4 µg/mL (≈ 10.3 µM)
CCc1ccc(Oc2ccccc2N)c(O)c1 | > 32 µg/mL | > 32 µg/mL | 6.80 | 4 µg/mL (≈ 17.4 µM) | 0.25 µg/mL (≈ 1.09 µM)
CCc1ccc(Oc2ccc(S(=O)(=O)NCCO)cc2F)c(O)c1 | > 32 µg/mL | > 32 µg/mL | 5.92 | 16 µg/mL (≈ 45 µM) | 0.25 µg/mL (≈ 0.703 µM)

SMILES | MIC [1] | MIC [2] | pIC50 [3] | MIC [4] | MIC [5]
COCc1ccc(Oc2cccc(F)n2)c(O)c1 | > 32 µg/mL | > 32 µg/mL | 4.85 | 16 µg/mL (≈ 64.2 µM) | 4 µg/mL (≈ 16 µM)
CCCNc1ccc(Oc2ccc(CC)cc2O)c(F)c1 | > 32 µg/mL | 16 µg/mL (≈ 55.3 µM) | 6.07 | 16 µg/mL (≈ 55.3 µM) | 0.25 µg/mL (≈ 0.864 µM)
CCc1ccc(Oc2ccc(NS(=O)(=O)C3CC3)cc2F)c(O)c1 | > 32 µg/mL | > 32 µg/mL | 5.64 | 16 µg/mL (≈ 45.5 µM) | 1 µg/mL (≈ 2.85 µM)
CCc1ccc(Oc2ccc(C(C)=O)cc2F)c(O)c1 | 16 µg/mL (≈ 58.3 µM) | 16 µg/mL (≈ 58.3 µM) | 6.96 | 1 µg/mL (≈ 3.65 µM) | 0.062 µg/mL (≈ 0.226 µM)
CCCc1ccc(Oc2ccc(OC)cc2)c(O)c1 | > 32 µg/mL | > 32 µg/mL | 6.64 | 4 µg/mL (≈ 15.5 µM) | 0.25 µg/mL (≈ 0.968 µM)
CC(C)Cc1ccc(Oc2cccc(F)n2)c(O)c1 | > 32 µg/mL | > 32 µg/mL | 6.24 | 4 µg/mL (≈ 15.3 µM) | 1 µg/mL (≈ 3.83 µM)
CCc1ccc(Oc2ccccc2NC)c(O)c1 | > 32 µg/mL | > 32 µg/mL | 3.95 | > 32 µg/mL | 4 µg/mL (≈ 16.4 µM)
CCCNS(=O)(=O)c1ccc(Oc2ccc(CC)cc2O)c(F)c1 | > 32 µg/mL | 16 µg/mL (≈ 45.3 µM) | 6.62 | 4 µg/mL (≈ 11.3 µM) | 0.062 µg/mL (≈ 0.175 µM)
CCc1ccc(Oc2cc(C)ccc2N)c(O)c1 | > 32 µg/mL | 16 µg/mL (≈ 65.8 µM) | 4.38 | 16 µg/mL (≈ 65.8 µM) | 1 µg/mL (≈ 4.11 µM)
Cc1ccc(Oc2cccc(F)n2)c(O)c1 | > 32 µg/mL | > 32 µg/mL | 5.46 | 16 µg/mL (≈ 73 µM) | 4 µg/mL (≈ 18.2 µM)
CCCc1ccc(Oc2cccc(F)n2)c(O)c1 | > 32 µg/mL | 64 µg/mL (≈ 259 µM) | – | 4 µg/mL (≈ 16.2 µM) | 0.25 µg/mL (≈ 1.01 µM)
Oc1cc(Cl)ccc1Oc1cccc(F)n1 | > 32 µg/mL | 64 µg/mL (≈ 267 µM) | 6.26 | 0.25 µg/mL (≈ 1.04 µM) | 0.25 µg/mL (≈ 1.04 µM)
Oc1cc(C(F)=C(F)F)ccc1Oc1cccc(F)n1 | > 32 µg/mL | > 32 µg/mL | – | 16 µg/mL (≈ 56.1 µM) | 1 µg/mL (≈ 3.51 µM)
Oc1cc(CCCn2cncn2)ccc1Oc1cccc(F)n1 | > 32 µg/mL | > 32 µg/mL | 5.16 | > 32 µg/mL | 4 µg/mL (≈ 12.7 µM)
CCCc1ccc(Oc2cccc(OC)c2)c(O)c1 | > 32 µg/mL | > 32 µg/mL | 5.51 | 16 µg/mL (≈ 61.9 µM) | 1 µg/mL (≈ 3.87 µM)
Cc1ccc(-c2ccc(Oc3cccc(F)n3)c(O)c2)cc1 | > 32 µg/mL | 16 µg/mL (≈ 54.2 µM) | 5.19 | 8 µg/mL (≈ 27.1 µM) | 8 µg/mL (≈ 27.1 µM)
CCc1ccc(Oc2ccc(S(C)(=O)=O)cc2)c(O)c1 | > 32 µg/mL | > 32 µg/mL | 6.09 | 16 µg/mL (≈ 54.7 µM) | 0.25 µg/mL (≈ 0.855 µM)

— ChEMBL document CHEMBL2176870 (J Med Chem, 2012)
